In ChEMBL document CHEMBL2069181, “In vitro and in vivo trypanosomicidal activity of pyrazole-containing macrocyclic and macrobicyclic polyamines: their action on acute and chronic phases of Chagas disease” (J Med Chem, 2012):
Blank lines part the entries; values can stand above or below the molecule they belong to. Active and inactive are the calls of the source.

Columns and labels:
Trypanosoma cruzi [1] = assay: Trypanosomicidal activity against Trypanosoma cruzi infected in Vero cells assessed as reduction in amastigotes per infected Vero cells after 6 days by Giemsa staining method; assay type: functional; set-up: scale not given: the % may be the effect or the level left
Trypanosoma cruzi [2] = assay: Trypanosomicidal activity against Trypanosoma cruzi SN3 epimastigote after 72 hrs by hemocytometric analysis; assay type: functional, organism-based; settings: SN3, 72 h
In short: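 Exponential-phase SN3 epimastigotes (Grace's medium, 10% FBS, 28 °C) seeded at 5 × 10^4 parasites/well with compounds dissolved in MTL at 1, 10, 25, 50, 100 μM.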

Trypanosoma cruzi [3] = assay: Trypanosomicidal activity against Trypanosoma cruzi SN3 anexic amastigote after 48 hrs by hemocytometric analysis; assay type: functional, organism-based; settings: SN3, 48 h
In short: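 Axenic amastigotes obtained from epimastigotes after 3 days in supplemented M199 (10% FCS, pH 5.4, 37 °C).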

Trypanosoma cruzi [4] = assay: Inhibition of Trypanosoma cruzi epimastigotes Fe-SOD at 25 ug/ml by NBT reduction assay
In short: (§1)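 Enzyme from epimastigotes grown without FBS (excreted Fe-SOD), sonicated in STE buffer pH 7.8, centrifuged, supernatant protein by Bradford; human erythrocyte CuZn-SOD for comparison. NBT reduction by superoxide (Beyer–Fridovich): methionine, NBT, Triton X-100, riboflavin, homogenate plus compound; A560 read before and after 10 min UV illumination with stirring. Five separate determinations; Newman–Keuls test against control.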

Trypanosoma cruzi [5] = assay: Trypanosomicidal activity against Trypanosoma cruzi epimastigotes assessed as altered nucleus by TEM analysis; assay type: functional, organism-based
Trypanosoma cruzi [6] = assay: Inhibition of Trypanosoma cruzi epimastigotes Fe-SOD at 10 ug/ml by NBT reduction assay; in short: as §1
Trypanosoma cruzi [7] = assay: Trypanosomicidal activity against Trypanosoma cruzi epimastigotes assessed as inhibition of succinate metabolite excretion after 96 hrs by NMR analysis; assay type: functional
In short: (§2)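 Epimastigotes (5 × 10^5 cells/mL) exposed to IC25 of compound for 96 h at 28 °C; supernatant after centrifugation analysed by 1H NMR with DSS reference, compared against untreated cultures.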

Trypanosoma cruzi [8] = assay: Trypanosomicidal activity against Trypanosoma cruzi epimastigotes assessed as intense vacuolization of protozoan cells by TEM analysis; assay type: functional, organism-based
Trypanosoma cruzi [9] = assay: Trypanosomicidal activity against Trypanosoma cruzi SN3 amastigote infected in Vero cells after 72 hrs by Giemsa staining method; assay type: functional, organism-based
In short: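 Vero cells seeded at 1 × 10^4/well on coverslips, grown 2 days, infected with metacyclic forms (10:1) for 24 h, washed, then treated at 1–100 μM for 72 h in RPMI/10% FBS. Amastigote reduction scored on methanol-fixed Giemsa-stained slides; four determinations; IC50.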

Mus musculus [10] = assay: Toxicity in BALB/c mouse liver infected with Trypanosoma cruzi assessed as hepatic destruction in portal tracts at 5 mg/kg, ip after 120 days postinfection by Histopathological analysis; assay type: organism-based; set-up: dose 5 mg/kg, route intraperitoneal; settings: in vivo, 2880 h
In short: (§3)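 Livers removed at 120 days postinfection, fixed in 10% buffered formalin, paraffin-embedded, 4–5 μm sections stained with H&E and Masson's trichrome. Blinded scoring of at least 30 fields per slide, 0 (none) to 5 (severe).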

Trypanosoma cruzi [11] = assay: Trypanosomicidal activity against Trypanosoma cruzi epimastigotes assessed as inhibition of acetate metabolite excretion after 96 hrs by NMR analysis; assay type: functional; in short: as §2
Vero = assay: Cytotoxicity against African green monkey Vero cells assessed as cell viability after 72 hrs by flow cytometric analysis; assay type: cell-based; settings: Chlorocebus sabaeus
In short: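 Vero cells grown in RPMI with 10% inactivated FBS at 37 °C, 5% CO2, seeded at 1 × 10^5 cells/mL, grown 2 days, then exposed to 1–100 μM compound for 72 h. Viability measured by flow cytometry; IC50 by linear regression.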

Mus musculus [12] = assay: Toxicity in BALB/c mouse liver infected with Trypanosoma cruzi assessed as granulomas with limphocitic infiltration at 5 mg/kg, ip after 120 days postinfection by Histopathological analysis; assay type: organism-based; set-up: dose 5 mg/kg, route intraperitoneal; settings: in vivo, 2880 h; in short: as §3
Trypanosoma cruzi [13] = assay: Antitrypanosomal activity against Trypanosoma cruzi infected in BALB/c mouse assessed as reduction in trypomastigotes at 1 mg/kg, ip dosed for 5 days measured on day 14 post infection; assay type: functional, organism-based; set-up: dose 1 mg/kg
In short: (§4)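 Female BALB/c mice infected with trypomastigotes, dosed ip at 1 mg/kg/day on days 5–10 postinfection; vehicle controls. Mandibular vein blood (5 μL) diluted in citrate/lysis buffer pH 7.2; parasites counted under immersion objective every 2 days from day 5 to 30, as parasites/mL.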

Trypanosoma cruzi [14] = assay: Antitrypanosomal activity against Trypanosoma cruzi infected in BALB/c mouse assessed as reduction in parasitemia at 1 mg/kg, ip dosed for 5 days measured on day 30 post infection; assay type: functional; set-up: scale not given: the % may be the effect or the level left; settings: route intraperitoneal; in short: as §4
Mus musculus [15] = assay: Toxicity in BALB/c mouse liver infected with Trypanosoma cruzi assessed as necrotic cells in portal tracts at 5 mg/kg, ip after 120 days postinfection by Histopathological analysis; assay type: organism-based; set-up: dose 5 mg/kg, route intraperitoneal; settings: in vivo, 2880 h; in short: as §3
Mus musculus [16] = assay: Toxicity in BALB/c mouse liver infected with Trypanosoma cruzi assessed as intestinal hemorrhage at 5 mg/kg, ip after 120 days postinfection by Histopathological analysis; assay type: organism-based; set-up: dose 5 mg/kg, route intraperitoneal; settings: in vivo, 2880 h; in short: as §3
Trypanosoma cruzi [17] = assay: Trypanosomicidal activity against Trypanosoma cruzi infected in Vero cells assessed as reduction in rate of infection after 10 days by Giemsa staining method; assay type: functional; set-up: scale not given: the % may be the effect or the level left
In short: (§5)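 Vero cells infected with metacyclic forms (10:1); compounds at IC25 added at infection for 12 h at 37 °C, then washed out and cultures grown 10 days with medium renewed every 48 h. Infected cells and amastigotes per cell counted in >100 host cells on Giemsa-stained slides; trypomastigotes in medium counted; mean of four determinations.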

[18] = Selectivity ratio of IC50 for Trypanosoma cruzi epimastigotes Fe-SOD to IC50 for human erythrocyte Cu-Zn SOD
[19] = Selectivity index, ratio of IC50 for Vero cells to IC50 for Trypanosoma cruzi anexic amastigote; assay type: toxicity, cell-based; settings: monkey, Vero cells versus Trypanosoma cruzi axenic amastigotes; read-out: Ratio IC50
Trypanosoma cruzi [20] = assay: Antitrypanosomal activity against Trypanosoma cruzi infected in BALB/c mouse assessed as reduction in anti-organism antibody at 1 mg/kg, ip dosed for 5 days measured on day 40 to 120 post infection; assay type: functional, organism-based; set-up: dose 1 mg/kg
In short: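 Infected female BALB/c mice given 1 mg/kg/day ip for 5 days. Serum (1:50 in PBS) on days 40 and 120 tested by ELISA against excreted epimastigote Fe-SOD antigen; absorbance 490 nm, cutoff = negative-control mean + 3 SD; change is day-120 minus day-40 absorbance.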

[21] = Selectivity index, ratio of IC50 for Vero cells to IC50 for Trypanosoma cruzi epimastigote; assay type: toxicity, cell-based; settings: monkey, Vero cells versus Trypanosoma cruzi epimastigotes; read-out: Ratio IC50
Trypanosoma cruzi [22] = assay: Trypanosomicidal activity against Trypanosoma cruzi infected in Vero cells assessed as reduction in trypomastigotes in culture medium after 10 days by Giemsa staining method; assay type: functional; set-up: scale not given: the % may be the effect or the level left; in short: as §5
Trypanosoma cruzi [23] = assay: Trypanosomicidal activity against Trypanosoma cruzi epimastigotes assessed as inhibition of L-lactate metabolite excretion after 96 hrs by NMR analysis; assay type: functional; in short: as §2
[24] = target: Superoxide dismutase [Cu-Zn], SOD1 (Homo sapiens) (UniProt P00441); assay: Activity of human erythrocyte Cu-Zn SOD by NBT reduction assay
Mus musculus [25] = assay: Toxicity in BALB/c mouse liver infected with Trypanosoma cruzi assessed as delocalized hepatic destruction at 5 mg/kg, ip after 120 days postinfection by Histopathological analysis; assay type: organism-based; set-up: dose 5 mg/kg, route intraperitoneal; settings: in vivo, 2880 h; in short: as §3
Trypanosoma cruzi [26] = assay: Trypanosomicidal activity against Trypanosoma cruzi epimastigotes assessed as reservosomes in cytoplasm by TEM analysis; assay type: functional, organism-based
Mus musculus [27] = assay: Toxicity in BALB/c mouse liver infected with Trypanosoma cruzi assessed as lymphocytic infiltrations in portal tracts at 5 mg/kg, ip after 120 days postinfection Histopathological analysis; assay type: organism-based; set-up: dose 5 mg/kg, route intraperitoneal; settings: in vivo, 2880 h; in short: as §3
[28] = Selectivity index, ratio of IC50 for Vero cells to IC50 for Trypanosoma cruzi intracellular amastigote infected in Vero cells; assay type: toxicity, cell-based; settings: monkey; read-out: Ratio IC50
Mus musculus [29] = assay: Toxicity in BALB/c mouse liver infected with Trypanosoma cruzi assessed as blood vessels with thickened walls at 5 mg/kg, ip after 120 days postinfection by Histopathological analysis; assay type: organism-based, Blood vessel; set-up: dose 5 mg/kg, route intraperitoneal; settings: in vivo, 2880 h; in short: as §3
Trypanosoma cruzi [30] = assay: Inhibition of Trypanosoma cruzi epimastigotes Fe-SOD at 50 ug/ml by NBT reduction assay; in short: as §1
[31] = Inhibition of Trypanosoma cruzi epimastigotes Fe-SOD by NBT reduction assay; in short: as §1

Chain of Superoxide dismutase [Cu-Zn], SOD1 (Homo sapiens) (P00441 whole entry, looked up): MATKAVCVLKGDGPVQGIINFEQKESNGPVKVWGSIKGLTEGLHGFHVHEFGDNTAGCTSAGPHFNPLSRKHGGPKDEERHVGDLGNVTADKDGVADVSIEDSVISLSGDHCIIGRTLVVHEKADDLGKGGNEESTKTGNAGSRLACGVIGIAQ

- inhibition (Trypanosoma cruzi [4]): 70%
- inhibition (Trypanosoma cruzi [6]): 75%
- Ratio IC50 [18]: 23
- Activity [24]: 23.4 U/mg
- inhibition (Trypanosoma cruzi [30]): 98%
SMILES: Cl.Cn1nc2cc1CNCCNCCNCc1cc(n(C)n1)CNCCNCCNC2
- Activity (Trypanosoma cruzi [1]): 42%
- IC50 (Trypanosoma cruzi [2]): 1.3 µM
- IC50 (Trypanosoma cruzi [3]): 8.8 µM
- Activity (Trypanosoma cruzi [5]): Active
- inhibition (INH) (Trypanosoma cruzi [7]): 70%
- Activity (Trypanosoma cruzi [8]): Active
- IC50 (Trypanosoma cruzi [9]): 6.5 µM
- Activity (Mus musculus [10]): Non-toxic
- inhibition (INH) (Trypanosoma cruzi [11]): 15%
- IC50 (Vero): 178 µM
- Activity (Mus musculus [12]): Non-toxic
- Activity (Trypanosoma cruzi [13]): Active
- Activity (Trypanosoma cruzi [14]): 39%
- Activity (Mus musculus [15]): Non-toxic
- Activity (Mus musculus [16]): Non-toxic
- Activity (Trypanosoma cruzi [17]): 80%
- selectivity ratio [19]: 20.3
- Activity (Trypanosoma cruzi [20]): Active
- selectivity ratio [21]: 137
- Activity (Trypanosoma cruzi [22]): 64%
- inhibition (INH) (Trypanosoma cruzi [23]): 58%
- Activity (Mus musculus [25]): Non-toxic
- Activity (Trypanosoma cruzi [26]): Active
- Activity (Mus musculus [27]): Non-toxic
- selectivity ratio [28]: 27.5
- Activity (Mus musculus [29]): Toxic
- IC50 [31]: 4.2 µM

- Activity [24]: 23.4 U/mg
- inhibition (Trypanosoma cruzi [30]): 65%
SMILES: CCCCCCCCN1CCNCc2cc([nH]n2)CNCCN(CCCCCCCC)CCNCc2cc(n[nH]2)CNCC1
- IC50 (Trypanosoma cruzi [2]): 46.4 µM
- IC50 (Trypanosoma cruzi [3]): 20.8 µM
- IC50 (Trypanosoma cruzi [9]): 18.4 µM
- IC50 (Vero): 21.5 µM
- selectivity ratio [19]: 1
- selectivity ratio [21]: 0.5
- selectivity ratio [28]: 1.1
- IC50 [31]: 44.6 µM
